PubChem BioAssay
The source made the active and inactive calls.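 Rule for the calls, unless noted: active = viability at or below 10% of carrier control in both of two separate runs; inconclusive = viability at or below 10% in only one of the two runs; inactive = the rest.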

How the values were obtained:
[1] = SK-BR-3 cell growth inhibitors, pilot screen, 24 h, human (AID 572); conditions: SK-BR-3 viability, CellTiter-Glo luminescence, at 10 µM, stronger effect = lower value;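 note: compound exposure lasted between 18 and 24 h rather than exactly 24 h; 100% = carrier-treated control wells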
[2] = HUVEC growth inhibition – cell-based, human, primary screen (AID 575;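 active = viability at or below 30% in both replicate assays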;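 note: 100% = median of untreated cell wells with 0.1% DMSO on each plate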); conditions: HUVEC proliferation, CellTiter-Glo luminescence, 72 h; at 10 µM; stronger effect = lower value
Summary of the method: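 Assay system: primary human umbilical vein endothelial cells / Buffer or medium: endothelial basal medium with 2% FBS plus growth supplements / Compound dosing: one dose, 10 µM final, 0.1% DMSO / Timing: 72 h treatment at 37 °C / Signal: CTG luminescence / Benchmarks: 32 DMSO-only cell-control wells (high), 32 MePR drug-control wells (low) per plate / Plate: collagen-coated 384-well format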

[3] = growth inhibitors of H69AR lung tumor, primary screen, human, duplicate replicates (AID 580;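 active = viability at or under a set limit in both replicates, limit being median viability minus 3 SD, cut at about 48% in these data, passing the limit was not always enough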;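 note: 100% = mean luminescence of untreated wells and 0% = no signal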); conditions: H69AR lung tumor cells viability, ATP luminescence, 72 h; at 10 µM; stronger effect = lower value
[4] = reversal of MRP1-mediated doxorubicin resistance, pilot screen, H69AR cells, doxorubicin co-treatment (AID 601;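 active = viability loss from added drug above about 55%, and viability with drug at most 40%, in both replicates, limit read from the data, passing the limit was not always enough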); conditions: CellTiter-Glo, 72 h, at 10 µM; for differential viability (reversal): stronger effect = higher value
[5] = 384-well plate pilot, post-Golgi transport modulator project, inhibition of yeast transport mutant growth (AID 636; in the data active = inhibition above about 31%); conditions: absorbance 615 nm, about 18 h, stronger effect = higher value
[6] = growth suppression of yeast trafficking mutant, preliminary HTS, modulators of trafficking downstream of Golgi apparatus project, 1536-format plate, OD 615 nm (AID 637; in the data active = inhibition above about 30%); conditions: yeast transport mutant growth, absorbance 615 nm, 18 h; stronger effect = higher value
[7] = H69AR cells + 2 uM doxorubicin, measured here: viability with 2 uM doxorubicin, stronger effect = lower value
[8] = H69AR cells, compound alone cytotoxicity

| SMILES | viability [1] | viability [2] | viability [3] | differential viability (reversal) ([4]; H69AR cells + 2 uM doxorubicin) | viability [4, 7] [%] | viability [4, 8] [%] | inhibition [5] | inhibition [6] |
| --- | --- | --- | --- | --- | --- | --- | --- | --- |
| Cc1cccc(C(=O)N(C)c2nnc(-c3ccncc3)s2)c1 | 98% (inactive) | 92.5% (inactive) | 85.8% (inactive) | -3.53% (inactive) | 89.4 | 85.8 | -0.41% (inactive) | 24.7% (inactive) |
| CCn1cc(C(=O)O)c(=O)c2ccc(C)nc21 | 106% (inactive) | 92.1% (inactive) | 101% (inactive) | 0.53% (inactive) | 100 | 101 | -0.78% (inactive) | -3.83% (inactive) |
| O=c1c2ccccc2[nH]c(=S)n1CCN1CCC(=C(c2ccc(F)cc2)c2ccc(F)cc2)CC1 | 113% (inactive) | 18.2% (active) | 78.8% (inactive) | -4.72% (inactive) | 83.6 | 78.8 | 83% (active) | 71% (active) |
| CCOc1ccc(NC(=O)Cn2nnc(-c3ccccc3F)n2)cc1 | 105% (inactive) | 100% (inactive) | 94.6% (inactive) | 7.41% (inactive) | 87.2 | 94.6 | -4.42% (inactive) | -2.3% (inactive) |
| COc1ccc(-c2nc(C)sc2CC(=O)O)cc1 | 100% (inactive) | 103% (inactive) | 95.8% (inactive) | 2.46% (inactive) | 93.3 | 95.8 | -2.21% (inactive) | 1.31% (inactive) |
| COc1nc(C)ccc1-c1noc(-c2ccncc2)n1 | 101% (inactive) | 86.5% (inactive) | 95.1% (inactive) | 11.4% (inactive) | 83.6 | 95.1 | -8.22% (inactive) | 1.45% (inactive) |
| CCCC1O[C@@H]2C[C@H]3[C@@H]4CCC5=CC(=O)C=C[C@]5(C)[C@H]4[C@@H](O)C[C@]3(C)[C@]2(C(=O)CO)O1 (some centres undefined) | 109% (inactive) | 82.4% (inactive) | 79.6% (inactive) | 0.52% (inactive) | 79.1 | 79.6 | 1.04% (inactive) | -3.83% (inactive) |
| CC(=N\O)/C(CN(C)C)=N/O | 97% (inactive) | 88.7% (inactive) | 91.5% (inactive) | -6.4% (inactive) | 97.9 | 91.5 | -1.78% (inactive) | 25.6% (inactive) |
| COc1ccc(C2c3c(oc4ccccc4c3=O)C(=O)N2Cc2ccncc2)cc1OC (centres undefined) | 91% (inactive) | 96.7% (inactive) | 93.7% (inactive) | -2.17% (inactive) | 95.8 | 93.7 | -7.84% (inactive) | 0.18% (inactive) |
| CC(C)(C)C1=Nn2c(nnc2-c2n[nH]c3c2CCC3)SC1 | 87% (inactive) | 97.3% (inactive) | 85.9% (inactive) | -4.71% (inactive) | 90.6 | 85.9 | -7.26% (inactive) | 4.68% (inactive) |
| CCn1c(SCC(=O)Nc2ccc3c(c2)OCO3)nnc1-c1cnccn1 | 89% (inactive) | 93.1% (inactive) | 95.4% (inactive) | 5.74% (inactive) | 89.7 | 95.4 | -5.62% (inactive) | -0.73% (inactive) |
| COc1cc(NC(=O)Nc2cccc(C(C)=O)c2)cc(OC)c1OC | 109% (inactive) | 102% (inactive) | 92.4% (inactive) | 4.83% (inactive) | 87.6 | 92.4 | -8.36% (inactive) | -0.18% (inactive) |
| CCOC(=O)c1[nH]c2ccc(C)cc2c1NC(=O)CN1CCCCC1 | 107% (inactive) | 106% (inactive) | 87.8% (inactive) | 0.72% (inactive) | 87.1 | 87.8 | -5.73% (inactive) | -3.09% (inactive) |
| O=C(Nc1cc(C(=O)N2CCCC2)ccc1N1CCCC1)c1ccccc1F | 108% (inactive) | 119% (inactive) | 101% (inactive) | 8.93% (inactive) | 92 | 101 | -8.13% (inactive) | -3.64% (inactive) |
| CCN(CC)c1ccc(C(=O)n2cnc3ccccc32)cc1 | 111% (inactive) | 61.5% (inactive) | 15.1% (active) | -53.7% (inactive) | 68.8 | 15.1 | -3.33% (inactive) | -2% (inactive) |
| O=C(Cn1[nH]c(=O)c2ccccc2c1=O)OCC(=O)N1CCCc2ccccc21 | 90% (inactive) | 101% (inactive) | 102% (inactive) | 13.7% (inactive) | 88.7 | 102 | -5.73% (inactive) | -2.55% (inactive) |
| CCC(C)NCC(O)COCc1ccc(Cl)cc1 (centres undefined) | 89% (inactive) | 101% (inactive) | 99.7% (inactive) | 11.5% (inactive) | 88.2 | 99.7 | 0.52% (inactive) | -4.59% (inactive) |
| Cc1ccc(NC2=NCC(=O)N2c2ccc3c(c2)OCCO3)c(C)c1 | 84% (inactive) | 95.7% (inactive) | 99.4% (inactive) | 0.67% (inactive) | 98.7 | 99.4 | -6.16% (inactive) | -2.9% (inactive) |
